The source of these data is ChEMBL document CHEMBL1138191, “Synthesis, pharmacological evaluation, and molecular modeling studies of novel peptidic CAAX analogues as farnesyl-protein-transferase inhibitors” (J Med Chem, 2006).

What is called IC50 is the midpoint of a concentration-inhibition curve. The low end stands for greater potency, the high end for weaker potency.

Calls of active or inactive are those of the source. No cut-off for these calls is given here.

Test [1] deals with FRTL-5. Briefly: Antiproliferative activity against FRTL5 cell line. In kind it is functional, cell-based. To be noted: Rattus norvegicus. The method in brief: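 FRTL-5 rat thyroid cells were grown in Coon's modified Ham F12 with 5% calf serum plus six hormones, including TSH 1 × 10^-10 M. Cells were seeded at ~10% confluency and attached for 24 h. Compounds in DMSO were applied for 24 h at 37 °C in 5% CO2, then washed out, followed by 48 h culture. SRB read-out, %T/C; IC50 from dose/effect curve; vehicle controls.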

The test system of test [2] is NIH3T3. Briefly: Antiproliferative activity against NIH3T3 cell line. The test is classed as functional, cell-based. To be noted: Mus musculus. The method in brief:
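NIH3T3 fibroblasts were grown in DMEM with 10% calf serum and seeded at ~10% confluency with 24 h attachment. A range of compound concentrations in DMSO was applied for 24 h at 37 °C in 5% CO2, then washed off, followed by 48 h further incubation. Growth by sulforhodamine B; %T/C versus vehicle; IC50 from dose/effect curve.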

Test [3] relates to MCF10. The test can be described thus: Antiproliferative activity against MCF10 cell line. In kind it is functional, cell-based. To be noted: Homo sapiens.
For test [4], the system named is MCF7. The test can be described thus: Antiproliferative activity against MCF7 cell line. In kind it is functional, cell-based. Particulars: Homo sapiens. Summed up:
(§1)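 Monolayers in RPMI-1640 with 10% FBS, seeded ~10% confluent and allowed 24 h recovery. Compounds in DMSO at varying concentrations for 24 h (37 °C, 5% CO2), then washout and 48 h further growth. Viability by sulforhodamine B; %T/C relative to vehicle-treated controls; 50% growth-inhibitory concentration taken from dose/effect curve.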

For test [5], the system named is MDA-MB-231. Briefly: Antiproliferative activity against MDA-MB-231 cell line. In kind it is functional, cell-based. Particulars: Homo sapiens. The method in brief:
as §1

For test [6], the system named is T47D. Briefly: Antiproliferative activity against T47D cell line. The test is classed as functional, cell-based. To be noted: Homo sapiens. Summed up: as §1
The test system of test [7] is LoVo. Briefly: Antiproliferative activity against LoVo cell line. In kind it is functional, cell-based. To be noted: Homo sapiens. Summed up:
as §1

The nature of test [8]: Inhibitory activity against farnesyl transferase.

Consider `CSCC[C@H](NC(=O)[C@H](Cc1cc(C)c(O)cc1C)NC(=O)[C@@H](NC(=O)[C@@H](N)CS)C(C)C)C(=O)O`, for which the outcome in test [1], in test [2], in test [3], in test [4], in test [5] and in test [6] was inactive. Besides, in test [7], the result was inactive. Also, half-maximal inhibition in test [8] (IC50) required 2.5 µM.
For `CSCC[C@H](NC(=O)[C@H](Cc1ccc(C)cc1C)NC(=O)[C@@H](NC(=O)[C@@H](N)CS)C(C)C)C(=O)O`, the outcome in test [1], in test [2], in test [3], in test [4], in test [5] and in test [6] was inactive. The outcome in test [7] was inactive. The molecule also had an IC50 in test [8] of 2.2 µM.
Regarding `CSCC[C@H](NC(=O)[C@@H](Cc1ccc(C)cc1C)NC(=O)[C@@H](NC(=O)[C@@H](N)CS)C(C)C)C(=O)O`, the outcome in test [1], in test [2], in test [3], in test [4], in test [5] and in test [6] was inactive. Further, in test [7], the outcome was inactive. Moreover, the IC50 in test [8] was determined as 4.3 µM.
For `COC(=O)[C@H](CCSC)NC(=O)[C@H](Cc1ccc(O)c(C)c1C)NC(=O)[C@@H](NC(=O)[C@@H](N)CS)C(C)C`, the IC50 came out at 65 µM in test [4]; 83 µM in test [5]; 90 µM in test [6]; 9.1 µM in test [7]; 20.4 µM in test [8].
For the molecule `CSCC[C@H](NC(=O)[C@H]1CC2CCCCC2N1C(=O)[C@@H](NC(=O)[C@@H](N)CS)C(C)C)C(=O)O` (stereo not given in full), the result in test [1], in test [2], in test [3], in test [4], in test [5] and in test [6] was inactive. The outcome in test [7] was inactive. For the same molecule, the IC50 in test [8] worked out at 1 µM.
Turning to `CSCC[C@H](NC(=O)[C@H](Cc1ccc(O)c(C)c1C)NC(=O)[C@@H](NC(=O)[C@H](CS)NC=O)C(C)C)C(=O)O`, the IC50 in test [5] came to 100 µM; in test [6], 100 µM; in test [8], 10.3 µM.
In the case of `CSCC[C@H](NC(=O)[C@H](Cc1ccc(O)c(C)c1C)NC(=O)[C@@H](NC(=O)[C@@H](N)CS)C(C)C)C(=O)O`, the result in test [1], in test [2], in test [3], in test [4], in test [5] and in test [6] was inactive. Further, the result in test [7] was inactive. The molecule further returned an IC50 in test [8] of 0.1 µM.
As to `CSCC[C@H](NC(=O)[C@@H](Cc1ccc(O)c(C)c1C)NC(=O)[C@@H](NC(=O)[C@@H](N)CS)C(C)C)C(=O)O`, the result in test [1], in test [2], in test [3], in test [4], in test [5] and in test [6] was inactive. Also, the result in test [7] was inactive. Half-maximal inhibition in test [8] (IC50) required 4.3 µM.
`CSCC[C@H](NC(=O)[C@H](Cc1cc(C)c(O)cc1C)NC(=O)[C@@H](NC(=O)[C@H](CS)NC=O)C(C)C)C(=O)O` came in with an IC50 in test [8] of 5.5 µM.
`CSCC[C@H](NC(=O)[C@@H](Cc1ccc(O)cc1C)NC(=O)[C@@H](NC(=O)[C@@H](N)CS)C(C)C)C(=O)O`: the result in test [1], in test [2], in test [3], in test [4], in test [5] and in test [6] was inactive. Further, the outcome in test [7] was inactive. The same molecule came in with an IC50 in test [8] of 11.4 µM.
Turning to `COC(=O)[C@H](CCSC)NC(=O)[C@@H](Cc1ccc(O)c(C)c1C)NC(=O)[C@@H](NC(=O)[C@@H](N)CS)C(C)C`, the result in test [1], in test [2], in test [3], in test [4], in test [5] and in test [6] was inactive. The result in test [7] was inactive. This molecule yielded an IC50 in test [8] of 70.5 µM.
Turning to `CSCC[C@H](NC(=O)[C@@H](Cc1cc(C)c(O)cc1C)NC(=O)[C@@H](NC(=O)[C@H](CS)NC=O)C(C)C)C(=O)O`, in test [8], the half-inhibitory concentration (IC50) was determined as 10.2 µM.
As for `CSCC[C@H](NC(=O)[C@H](Cc1ccc(O)cc1C)NC(=O)[C@@H](NC(=O)[C@@H](N)CS)C(C)C)C(=O)O`, the result in test [1], in test [2], in test [3], in test [4], in test [5] and in test [6] was inactive. Moreover, the result in test [7] was inactive. This molecule registered an IC50 in test [8] of 4.3 µM.
Consider `CSCC[C@H](NC(=O)[C@@H](Cc1cc(C)c(O)cc1C)NC(=O)[C@@H](NC(=O)[C@@H](N)CS)C(C)C)C(=O)O`, for which the result in test [1], in test [2], in test [3], in test [4], in test [5] and in test [6] was inactive. In addition, in test [7], the outcome was inactive. In addition, the IC50 in test [8] turned out to be 10.5 µM.
